# Source: ChEMBL document CHEMBL1126893, “Synthesis and CLOGP correlation of imidooxy anticonvulsants” (J Med Chem, 1993)
# Columns and labels:
# Type in all cases: functional
# Mus musculus [1] = experiment: Time of peak effect of toxicity of compound was measured by both MES and sc Met test in mice
# How it was run: (§1)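 Phase II quantification in mice after ip dosing. ED50 (scMet or MES) measured at the time of peak effect. TD50 (rotorod neurologic deficit) measured at the time of peak neurologic deficit. Medians and 95% confidence limits by the Litchfield-Wilcoxon method. Protective index = TD50/ED50. Time of peak effect determined in the MES or scMet test.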
# Mus musculus [2] = experiment: Time of peak effect of activity of compound was measured by both MES and sc Met test in mice; how it was run: as §1
# Rattus norvegicus = experiment: Effective dose was measured in rat by maximal electroshock method by ip administration
# Mus musculus [3] = experiment: Anticonvulsant activity was measured by rotarod toxicity test on mice at 30 min at the dose of 100 mg/kg; number of animals protected/number of animals tested, 0/8
# Mus musculus [4] = experiment: Anticonvulsant activity was measured by rotarod toxicity teston mice at 0.50 hr at the dose of 50 mg/kg; number of animals protected/number of animals tested, 0/4
# Mus musculus [5] = experiment: Anticonvulsant activity was measured by rotarod toxicity test on mice at 4 hr at the dose of 50 mg/kg; number of animals protected/number of animals tested, 0/4
# Mus musculus [6] = experiment: Anticonvulsant activity was measured by rotarod toxicity test on mice at 4 hr at the dose of 100 mg/kg; number of animals protected/number of animals tested, 0/4
# Mus musculus [7] = experiment: Anticonvulsant activity was measured by maximal electroshock test on mice at 050 hr at the dose of 50 mg/kg; number of animals protected/number of animals tested, 0/4
# Mus musculus [8] = experiment: Anticonvulsant activity was measured by maximal electroshock test on mice at 30 min at the dose of 100 mg/kg; number of animals protected/number of animals tested, 0/3
# Mus musculus [9] = experiment: Anticonvulsant activity was measured by maximal electroshock test on mice at 4 hr at the dose of 100 mg/kg; number of animals protected/number of animals tested, 0/3
# Mus musculus [10] = experiment: Anticonvulsant activity was measured by subcutaneous pentylenetetrazole test on mice at 30 min at the dose of 300 mg/kg; number of animals protected/number of animals tested, 0/1
# Mus musculus [11] = experiment: Anticonvulsant activity was measured by rotarod toxicity test on mice at 4 hr at the dose of 300 mg/kg; number of animals protected/number of animals tested, 0/2
# Mus musculus [12] = experiment: Anticonvulsant activity was measured by maximal electroshock test on mice at 1 hr at the dose of 50 mg/kg; number of animals protected/number of animals tested, 0/4
# Mus musculus [13] = experiment: Anticonvulsant activity was measured by maximal electroshock test on mice at 0.25 hr at the dose of 50 mg/kg; number of animals protected/number of animals tested, 0/4
# Mus musculus [14] = experiment: Anticonvulsant activity was measured by rotarod toxicity teston mice at 0.25 hr at the dose of 50 mg/kg; number of animals protected/number of animals tested, 0/4
# Mus musculus [15] = experiment: Anticonvulsant activity was measured by maximal electroshock test on mice at 4 hr at the dose of 50 mg/kg; number of animals protected/number of animals tested, 0/4
# Mus musculus [16] = experiment: Anticonvulsant activity was measured by rotarod toxicity test on mice at 30 min at the dose of 300 mg/kg; number of animals protected/number of animals tested, 4/4
# Mus musculus [17] = experiment: Anticonvulsant activity was measured by maximal electroshock test on mice at 30 min at the dose of 300 mg/kg; number of animals protected/number of animals tested, 1/1
# Mus musculus [18] = experiment: Anticonvulsant activity was measured by subcutaneous pentylenetetrazole test on mice at 30 min at the dose of 100 mg/kg; number of animals protected/number of animals tested, 0/1
# Mus musculus [19] = experiment: Anticonvulsant activity was measured by rotarod toxicity test on mice at 1 hr at the dose of 50 mg/kg; number of animals protected/number of animals tested, 0/4
# Mus musculus [20] = experiment: Anticonvulsant activity was measured by rotarod toxicity test on mice at 2 hr at the dose of 50 mg/kg; number of animals protected/number of animals tested, 0/4
# Mus musculus [21] = experiment: Anticonvulsant activity was measured by subcutaneous pentylenetetrazole test on mice at 4 h at the dose of 300 mg/kg; number of animals protected/number of animals tested, 0/1
# Mus musculus [22] = experiment: Anticonvulsant activity was measured by maximal electroshock test on mice at 4 hr at the dose of 300 mg/kg; number of animals protected/number of animals tested, 0/1
# Mus musculus [23] = experiment: Anticonvulsant activity was measured by subcutaneous pentylenetetrazole test on mice at 4 hr at the dose of 100 mg/kg; number of animals protected/number of animals tested, 0/1
# Mus musculus [24] = experiment: Anticonvulsant activity was measured by maximal electroshock test on mice at 2 hr at the dose of 50 mg/kg; number of animals protected/number of animals tested, 1/4
# Mus musculus [25] = species on record: Mus musculus; experiment: Protective index (TD50/ED50) value in MES test in mice
# Mus musculus [26] = species on record: Mus musculus; experiment: Protective index (TD50/ED50) value in scMET test in mice; how it was run: as §1
# Mus musculus [27] = experiment: Anticonvulsant activity was measured by rotarod toxicity teston mice at 0.25 hr at the dose of 100 mg/kg; number of animals protected/number of animals tested 0/2
# Mus musculus [28] = experiment: Anticonvulsant activity was measured by subcutaneous pentylenetetrazole test on mice at 4 hr at the dose of 300 mg/kg; number of animals protected/number of animals tested 0/1
# Mus musculus [29] = experiment: Anticonvulsant activity was measured by maximal electroshock test on mice at 30 min at the dose of 300 mg/kg; number of animals protected/number of animals tested 1/1
# Mus musculus [30] = experiment: Anticonvulsant activity was measured by rotarod toxicity test on mice at 30 min at the dose of 300 mg/kg; number of animals protected/number of animals tested 0/4
# Mus musculus [31] = experiment: Effective dose was measured in mouse by subcutaneous pentylenetetrazole method by ip administration.; how it was run: as §1
# Mus musculus [32] = experiment: Anticonvulsant activity was measured by maximal electroshock test on mice at 4 h at the dose of 300 mg/kg; number of animals protected/number of animals tested 0/1
# Mus musculus [33] = experiment: Anticonvulsant activity was measured by subcutaneous pentylenetetrazole test on mice at 30 min at the dose of 300 mg/kg; number of animals protected/number of animals tested 1/1
# Mus musculus [34] = experiment: Anticonvulsant activity was measured by rotarod toxicity test on mice at 4 h at the dose of 300 mg/kg; number of animals protected/number of animals tested 0/2
# Mus musculus [35] = experiment: Anticonvulsant activity was measured by rotarod toxicity test on mice at 1 hr at the dose of 100 mg/kg; number of animals protected/number of animals tested, 0/2
# Mus musculus [36] = experiment: Anticonvulsant activity was measured by maximal electroshock test on mice at 0.25 hr at the dose of 100 mg/kg; number of animals protected/number of animals tested 0/2
# Mus musculus [37] = experiment: Effective dose was measured in mouse by maximal electroshock method by ip administration.; how it was run: as §1
smiles,measurement,setting,value
CCC1(C)CC(=O)NC1=O (stereo not given) [ETHOSUXIMIDE],TPE,Mus musculus [1],0.5
same,TPE,Mus musculus [2],0.5 toxicity
same,ED50,Rattus norvegicus,> 1000 mg/kg
O=C1CC2(CCCC2)C(=O)N1OCc1ccccc1Cl,Ratio,Mus musculus [3],0
same,Ratio,Mus musculus [4],0
same,Ratio,Mus musculus [5],0
same,Ratio,Mus musculus [6],0
same,Ratio,Mus musculus [7],0
same,Ratio,Mus musculus [8],0
same,Ratio,Mus musculus [9],0
same,Ratio,Mus musculus [10],0
same,Ratio,Mus musculus [11],0
same,Ratio,Mus musculus [12],0
same,Ratio,Mus musculus [13],0
same,Ratio,Mus musculus [14],0
same,Ratio,Mus musculus [15],0
same,Ratio,Mus musculus [16],4
same,Ratio,Mus musculus [17],1
same,Ratio,Mus musculus [18],0
same,Ratio,Mus musculus [19],0
same,Ratio,Mus musculus [20],0
same,Ratio,Mus musculus [21],0
same,Ratio,Mus musculus [22],0
same,Ratio,Mus musculus [23],0
same,Ratio,Mus musculus [24],1
O=C1CC2(CCCC2)C(=O)N1OCc1ccc(C(F)(F)F)cc1,PI,Mus musculus [25],>1.7
same,PI,Mus musculus [26],>1.7
same,Ratio,Mus musculus [27],0
same,Ratio,Mus musculus [28],0
same,TPE,Mus musculus [1],0.25
same,TPE,Mus musculus [2],2
same,Ratio,Mus musculus [29],1
same,Ratio,Mus musculus [30],0
same,ED50,Mus musculus [31],300 mg/kg
same,Ratio,Mus musculus [32],0
same,Ratio,Mus musculus [33],1
same,Ratio,Mus musculus [34],0
same,Ratio,Mus musculus [35],0
same,Ratio,Mus musculus [36],0
same,ED50,Mus musculus [37],300 mg/kg
